Assay results pooled from the literature.
HTR1B: 5-hydroxytryptamine receptor 1B (HTR1B, Homo sapiens, UniProt P28222)
MTNR1B: Melatonin receptor type 1B (MTNR1B, Homo sapiens, UniProt P49286)

| Compound | target | test | setting | quantity | value |
| --- | --- | --- | --- | --- | --- |
| O=C1c2ccccc2CCN1CCCCN1CCN(c2cccc(Cl)c2Cl)CC1 | HTR1B | ligand displacement, radioligand |  | Ki | 73 nM |
| Cc1cc2nc3c(=O)[nH]c(=O)nc-3n(C[C@H](O)[C@H](O)[C@H](O)COP(=O)(O)OP(=O)(O)OC[C@H]3O[C@@H](n4cnc5c(N)ncnc54)[C@H](O)[C@@H]3O)c2cc1C | Transformer-2 protein homolog beta (Homo sapiens, UniProt P62995) | binding | lysate | Kd | 36 nM |
| C=C1CC[C@@H]2[C@](C)(CO)[C@H](O)CC[C@@]2(C)[C@@H]1CCC1=CCOC1=O | UDP-glucuronosyltransferase 2B7 (UGT2B7, Homo sapiens, UniProt P16662) | enzyme activity, inhibitor | pH 7.4 | Ki | 1500 nM |
| O=C(O)CC[C@@H](O)C(=O)O | Protein phosphatase 3 catalytic subunit alpha (PPP3CA, Homo sapiens, UniProt Q08209) | binding, SPR |  | Kd | ~67000 nM |
| CC(=O)NCCc1c(Cc2ccccc2)[nH]c2ccccc12 | MTNR1B | cAMP, antagonist, TR-FRET |  | Kb | ~100 nM |
| CCCCN1CCC(COC(=O)c2ccc(N)c(OCF)c2)CC1 | HTR1B | cell-free assay, radioligand |  | Ki | > 10000 nM |
| COc1ccc2[nH]cc(CCNC(C)=O)c2c1I | MTNR1B | cAMP, agonist, TR-FRET |  | EC50 | 229 nM |
| COc1ccc(-c2nsc(NC(=O)[C@@H]3C[C@H]3C)c2C)cc1 | Metabotropic glutamate receptor 7 (GRM7, Homo sapiens, UniProt Q14831) | calcium signal, agonist |  | EC50 | > 16700 nM |
| COc1cc(I)c2[nH]cc(CCNC(C)=O)c2c1 | MTNR1B | β-arrestin recruitment, agonist |  | EC50 | 60.3 nM |
| Cc1cc(Nc2cc3ncccc3c(N[C@@H]3C[C@H]4CC[C@@H](C3)N4CCC#N)n2)n[nH]1 | Cyclin-dependent kinase 7 (CDK7, Homo sapiens, UniProt P50613) | binding, competition with immobilised ligand |  | Kd | 860 nM |
| COc1ccc2c(c1)C(=O)C1(CCc3ccccc31)O2 (centres unmarked) | Peptidyl-prolyl cis-trans isomerase NIMA-interacting 1 (PIN1, Homo sapiens, UniProt Q13526) | enzyme activity, inhibitor |  | Ki | 77000 nM |
| O=C(NCCc1cccc2ccccc12)C1CCC1 | MTNR1B | ligand displacement, radioligand | cell membranes | Ki | ~100 nM |
| COc1ccc(Br)c(CNc2cccnc2)c1 | MTNR1B | cell-free assay |  | Ki | 6.92 nM |
| CC1(C)[C@@H](O)CC[C@]2(C)[C@H]3C(=O)C=C4[C@@H]5C[C@@](C)(C(=O)O)CC[C@]5(C)CC[C@@]4(C)[C@]3(C)CC[C@@H]12 | Peroxiredoxin-1 (PRDX1, Homo sapiens, UniProt Q06830) | binding, SPR |  | Kd | 25000 nM |
